Results from ChEMBL document CHEMBL1123302, “Antagonists of substance P. Further modifications of substance P antagonists obtained by replacing either positions 7, 9 or 7, 8 and 11 of SP with D-amino acid residues” (J Med Chem, 1986).
Values belong to the compound of their own block, whether it stands above or below them.

What was measured:
[1] = biological target: Metabotropic glutamate receptor 3 (Rattus norvegicus) (UniProt P31422); assay: Antagonistic activity against Glutamate receptor in rat spinal cord at concentration of 21 uM.; type: functional, tissue-based
Sequence of Metabotropic glutamate receptor 3 (Rattus norvegicus) (P31422 23-879 limits assumed): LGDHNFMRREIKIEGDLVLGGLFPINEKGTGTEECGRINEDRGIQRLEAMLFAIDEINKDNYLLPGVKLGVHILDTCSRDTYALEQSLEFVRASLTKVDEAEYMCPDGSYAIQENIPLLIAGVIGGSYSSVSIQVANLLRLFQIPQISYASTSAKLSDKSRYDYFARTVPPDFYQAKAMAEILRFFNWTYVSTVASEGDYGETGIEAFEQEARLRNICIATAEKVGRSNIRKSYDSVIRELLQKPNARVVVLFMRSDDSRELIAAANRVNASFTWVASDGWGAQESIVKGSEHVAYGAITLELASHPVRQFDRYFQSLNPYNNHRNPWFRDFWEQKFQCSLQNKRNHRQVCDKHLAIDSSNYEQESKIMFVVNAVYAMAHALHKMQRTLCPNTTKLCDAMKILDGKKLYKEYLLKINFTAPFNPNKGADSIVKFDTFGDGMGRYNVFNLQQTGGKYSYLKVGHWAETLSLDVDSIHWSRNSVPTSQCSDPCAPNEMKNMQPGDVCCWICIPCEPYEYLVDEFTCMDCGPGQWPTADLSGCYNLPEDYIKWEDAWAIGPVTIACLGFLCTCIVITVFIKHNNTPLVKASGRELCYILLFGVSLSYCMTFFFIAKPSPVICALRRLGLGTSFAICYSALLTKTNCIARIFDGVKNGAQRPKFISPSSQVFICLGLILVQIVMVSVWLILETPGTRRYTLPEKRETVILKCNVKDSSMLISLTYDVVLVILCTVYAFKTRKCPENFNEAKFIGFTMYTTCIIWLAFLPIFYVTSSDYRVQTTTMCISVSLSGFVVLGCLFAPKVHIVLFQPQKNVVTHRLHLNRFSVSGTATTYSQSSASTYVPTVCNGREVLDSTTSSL
Method in brief: (§1)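 Neonatal rat spinal cord, hemisected sagittally, superfused at 1 mL/min with oxygenated Krebs-Henseleit medium containing 0.5% urethane at room temperature. Agonists were given in 2-mL doses in the superfusate. Antagonist was superfused continuously for at least 15 min before agonist retesting. Read-out was ventral root depolarization (DC potential, ventral root vs cord body), measured as amplitude and area of response.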

Substance-P receptor [2] = biological target: T1, Substance-P receptor (Rattus norvegicus, UniProt P14600); assay: Compound was evaluated for the histamine releasing activity of the Substance P from isolated rat peritoneal mast cells using the procedure of Fretwell et al; type: functional, cell-based
T1 sequence (P14600 whole entry): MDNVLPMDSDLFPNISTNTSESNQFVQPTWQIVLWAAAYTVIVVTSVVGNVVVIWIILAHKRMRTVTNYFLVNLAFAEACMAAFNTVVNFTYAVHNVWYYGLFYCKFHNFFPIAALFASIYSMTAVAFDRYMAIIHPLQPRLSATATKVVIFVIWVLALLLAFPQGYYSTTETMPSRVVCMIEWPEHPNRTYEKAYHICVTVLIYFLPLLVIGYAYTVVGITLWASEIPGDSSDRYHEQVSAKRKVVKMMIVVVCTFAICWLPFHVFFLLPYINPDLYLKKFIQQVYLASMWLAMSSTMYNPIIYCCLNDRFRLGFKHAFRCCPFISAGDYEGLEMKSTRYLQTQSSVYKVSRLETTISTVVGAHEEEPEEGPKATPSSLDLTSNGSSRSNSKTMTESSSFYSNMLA
Method in brief: (§2)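 Histamine release from isolated rat peritoneal mast cells, method of Fretwell et al. Dose-response curves were built over a range of concentrations, and EC50 values were calculated from the curves.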

[3] = biological target: Substance-P receptor (Cavia porcellus) (UniProt P30547); assay: Antagonistic activity against Substance P(6-11) receptor in guinea pig ileum at concentration of 4.5 uM.; type: functional, tissue-based
Sequence of Substance-P receptor (Cavia porcellus) (P30547 whole entry): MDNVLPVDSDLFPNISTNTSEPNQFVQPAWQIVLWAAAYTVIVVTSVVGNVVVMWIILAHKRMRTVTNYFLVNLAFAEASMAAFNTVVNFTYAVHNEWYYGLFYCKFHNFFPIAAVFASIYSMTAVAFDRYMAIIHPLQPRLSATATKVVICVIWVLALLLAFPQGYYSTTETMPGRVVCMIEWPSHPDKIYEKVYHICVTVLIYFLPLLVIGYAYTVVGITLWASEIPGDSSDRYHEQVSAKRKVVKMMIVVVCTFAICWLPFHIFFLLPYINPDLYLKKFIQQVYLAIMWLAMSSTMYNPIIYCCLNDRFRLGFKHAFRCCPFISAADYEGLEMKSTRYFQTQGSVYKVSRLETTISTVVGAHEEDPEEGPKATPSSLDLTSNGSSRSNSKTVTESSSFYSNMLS
Method in brief: (§3)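 Distal ileum from Dunkin-Hartley guinea pigs (300-350 g, both sexes), held in a 5-mL bath of Krebs solution at 37 °C gassed with 95% O2/5% CO2. Agonist dose-response curves ran on a 3-min cycle with 1-min contact, then washout. Dose ratio = agonist EC50 with antagonist / EC50 alone. At least two preparations per compound; ratios below two were taken as insignificant.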

[4] = biological target: Substance-P receptor (Cavia porcellus) (UniProt P30547); assay: Antagonistic activity against Substance P receptor in guinea pig ileum at concentration of 1 uM.; type: functional, tissue-based; method in brief: as §3
[5] = biological target: Substance-P receptor (Cavia porcellus) (UniProt P30547); assay: Antagonistic activity against Substance P receptor in guinea pig ileum at concentration of 4.5 uM.; type: functional, tissue-based; method in brief: as §3
[6] = biological target: Substance-P receptor (Cavia porcellus) (UniProt P30547); assay: Antagonistic activity against Substance P(6-11) receptor in guinea pig ileum at concentration of 1 uM.; type: functional, tissue-based; method in brief: as §3
[7] = biological target: Substance-P receptor (Rattus norvegicus) (UniProt P14600); assay: Antagonistic activity against Substance P receptor in rat spinal cord at concentration of 43 uM.
Sequence of Substance-P receptor (Rattus norvegicus) (P14600 whole entry, looked up): as the sequence (P14600 whole entry) above

[8] = biological target: Substance-P receptor (Rattus norvegicus) (UniProt P14600); assay: Antagonistic activity against Substance P receptor in rat spinal cord at concentration of 21 uM.
[9] = biological target: Substance-P receptor (Rattus norvegicus) (UniProt P14600); assay: Antagonistic activity against Substance P(6-11) receptor in rat spinal cord at concentration of 21 uM.
[10] = biological target: Substance-P receptor (Rattus norvegicus) (UniProt P14600); assay: Antagonistic activity against Substance P(6-11) receptor in rat spinal cord at concentration of 43 uM.
[11] = biological target: Metabotropic glutamate receptor 3 (Rattus norvegicus) (UniProt P31422); assay: Antagonistic activity against Glutamate receptor in rat spinal cord at concentration of 0.5 uM.; type: functional, tissue-based; method in brief: as §1
[12] = biological target: Metabotropic glutamate receptor 3 (Rattus norvegicus) (UniProt P31422); assay: Antagonistic activity against Glutamate receptor in rat spinal cord at concentration of 1.0 uM.; type: functional, tissue-based; method in brief: as §1
[13] = biological target: Metabotropic glutamate receptor 3 (Rattus norvegicus) (UniProt P31422); assay: Antagonistic activity against Glutamate receptor in rat spinal cord at concentration of 10.0 uM.; type: functional, tissue-based; method in brief: as §1
[14] = biological target: Metabotropic glutamate receptor 3 (Rattus norvegicus) (UniProt P31422); assay: Antagonistic activity against Glutamate receptor in rat spinal cord at concentration of 5.0 uM.; type: functional, tissue-based; method in brief: as §1
[15] = biological target: Metabotropic glutamate receptor 3 (Rattus norvegicus) (UniProt P31422); assay: Antagonistic activity against Glutamate receptor in rat spinal cord at concentration of 50.0 uM.; type: functional, tissue-based; method in brief: as §1
[16] = biological target: Substance-P receptor (Cavia porcellus) (UniProt P30547); assay: Antagonistic activity against Substance P receptor in guinea pig ileum at concentration of 0.5 uM.; type: functional, tissue-based; method in brief: as §3
[17] = biological target: Substance-P receptor (Cavia porcellus) (UniProt P30547); assay: Antagonistic activity against Substance P receptor in guinea pig ileum at concentration of 1.0 uM.; type: functional, tissue-based; method in brief: as §3
[18] = biological target: Substance-P receptor (Cavia porcellus) (UniProt P30547); assay: (§4) Antagonistic activity against Substance P receptor in guinea pig ileum at concentration of 10.0 uM.; type: functional, tissue-based; method in brief: as §3
[19] = biological target: Substance-P receptor (Cavia porcellus) (UniProt P30547); assay: (§5) Antagonistic activity against Substance P receptor in guinea pig ileum at concentration of 5.0 uM.; type: functional, tissue-based; method in brief: as §3
[20] = biological target: Substance-P receptor (Cavia porcellus) (UniProt P30547); assay: as §4; type: functional, tissue-based; method in brief: as §3; remark: listed apart in the source
[21] = biological target: Substance-P receptor (Cavia porcellus) (UniProt P30547); assay: Antagonistic activity against Substance P(6-11) receptor in guinea pig ileum at concentration of 0.5 uM.; type: functional, tissue-based; method in brief: as §3
[22] = biological target: Substance-P receptor (Cavia porcellus) (UniProt P30547); assay: Antagonistic activity against Substance P(6-11) receptor in guinea pig ileum at concentration of 1.0 uM.; type: functional, tissue-based; method in brief: as §3
[23] = biological target: Substance-P receptor (Cavia porcellus) (UniProt P30547); assay: as §5; type: functional, tissue-based; method in brief: as §3; remark: listed apart in the source
[24] = biological target: Metabotropic glutamate receptor 3 (Rattus norvegicus) (UniProt P31422); assay: Antagonistic activity against Glutamate receptor in rat spinal cord at concentration of 20 uM.; type: functional, tissue-based; method in brief: as §1
[25] = biological target: Substance-P receptor (Cavia porcellus) (UniProt P30547); assay: In vitro inhibition of substance P (6-11) hexapeptide induced contractions of the guinea pig ileum at 5 uM.; type: tissue-based
Method in brief: (§6)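 Agonist (SP or SP(6-11)-hexapeptide) dose-response curves on a 3-min cycle with 1-min contact, then washout. Dose ratio = agonist EC50 with antagonist / EC50 alone. At least two preparations per compound; ratios below 2 taken as insignificant.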

[26] = biological target: Substance-P receptor (Cavia porcellus) (UniProt P30547); assay: In vitro inhibition of substance P induced contractions of the guinea pig ileum at 5 uM.; type: tissue-based; method in brief: as §6
[27] = biological target: Substance-P receptor (Rattus norvegicus) (UniProt P14600); assay: Antagonistic activity against Substance P receptor in rat spinal cord at concentration of 20 uM.
[28] = biological target: Substance-P receptor (Rattus norvegicus) (UniProt P14600); assay: Antagonistic activity against Substance P(6-11) receptor in rat spinal cord at concentration of 20 uM.
[29] = biological target: Metabotropic glutamate receptor 3 (Rattus norvegicus) (UniProt P31422); assay: Antagonistic activity against Glutamate receptor in rat spinal cord at concentration of 10 uM.; type: functional, tissue-based; method in brief: as §1
[30] = biological target: Metabotropic glutamate receptor 3 (Rattus norvegicus) (UniProt P31422); assay: Antagonistic activity against Glutamate receptor in rat spinal cord at concentration of 5 uM.; type: functional, tissue-based; method in brief: as §1
Substance-P receptor [31] = biological target: T1, Substance-P receptor; assay: Histamine releasing activity of Substance P from isolated rat peritoneal mast cells; type: functional; method in brief: as §2
[32] = biological target: Substance-P receptor (Cavia porcellus) (UniProt P30547); assay: In vitro inhibition of substance P induced contractions of the guinea pig ileum at 10 uM.; type: tissue-based; method in brief: as §6
[33] = biological target: Substance-P receptor (Cavia porcellus) (UniProt P30547); assay: In vitro inhibition of substance P (6-11) hexapeptide induced contractions of the guinea pig ileum at 10 uM.; type: tissue-based; method in brief: as §6
[34] = Antagonistic activity against Glutamate receptor in rat spinal cord at concentration of 50 uM.
[35] = biological target: Substance-P receptor (Rattus norvegicus) (UniProt P14600); assay: Antagonistic activity against Substance P receptor in rat spinal cord at concentration of 5 uM.
[36] = tested on: muscarinic acetylcholine receptor (Rattus norvegicus); assay: Antagonistic activity against Carbachol receptor in rat spinal cord at concentration of 5 uM.
[37] = biological target: Substance-P receptor (Rattus norvegicus) (UniProt P14600); assay: Antagonistic activity against Substance P receptor in rat spinal cord at concentration of 10 uM.
[38] = biological target: Substance-P receptor (Rattus norvegicus) (UniProt P14600); assay: Antagonistic activity against Substance P receptor in rat spinal cord at concentration of 50 uM.
[39] = tested on: muscarinic acetylcholine receptor (Rattus norvegicus); assay: Antagonistic activity against Carbachol receptor in rat spinal cord at concentration of 10 uM.
[40] = biological target: Substance-P receptor (Rattus norvegicus) (UniProt P14600); assay: Antagonistic activity against Substance P(6-11) receptor in rat spinal cord at concentration of 5 uM.
[41] = biological target: Substance-P receptor (Rattus norvegicus) (UniProt P14600); assay: Antagonistic activity against Substance P(6-11) receptor in rat spinal cord at concentration of 10 uM.
[42] = biological target: Substance-P receptor (Rattus norvegicus) (UniProt P14600); assay: Antagonistic activity against Substance P(6-11) receptor in rat spinal cord at concentration of 50 uM.

Change in amplitude response [1]: -15% | IC50 (Substance-P receptor [2]): > 500000 nM | Activity [3]: 10.8 dose ratio | Activity [4]: 5 dose ratio | Activity [5]: 11.4 dose ratio | Activity [6]: 9.3 dose ratio | Change in amplitude response [7]: 0% | Change in amplitude response [8]: 17% | Change in amplitude response [9]: -44% | Change in amplitude response [10]: -54%
Structure (SMILES): COC(=O)[C@H](CCSC)NC(=O)[C@H](CC(C)C)NC(=O)[C@@H](Cc1c[nH]c2ccccc12)NC(=O)[C@H](Cc1ccccc1)NC(=O)[C@@H](Cc1ccccc1)NC(=O)[C@H](CCCCNC(=O)OCc1ccccc1)NC(=O)[C@H](CC(N)=O)NC(=O)[C@@H]1CCCN1C(=O)[C@H](CCCCNC(=O)OCc1ccccc1)NC(=O)[C@@H]1CCCN1C(=O)[C@H](CCCN=C(N)N)NC(=O)OCc1ccccc1

Change in amplitude response [11]: -7% | Change in amplitude response [12]: -12% | Change in amplitude response [13]: -31% | Change in amplitude response [14]: -23% | Change in amplitude response [15]: -25% | Activity [16]: 2.4 dose ratio | Activity [17]: 3.4 dose ratio | Activity [18]: 52 dose ratio | Activity [19]: 38 dose ratio | Activity [20]: 52 dose ratio | Activity [21]: 4.2 dose ratio | Activity [22]: 20.1 dose ratio | Activity [23]: 38 dose ratio
Structure (SMILES): COC(=O)[C@@H](CCSC)NC(=O)[C@@H](CC(C)C)SCCNC(=O)[C@@H](Cc1ccccc1)NC(=O)[C@H](Cc1ccccc1)NC(=O)[C@H](CCC(N)=O)NC(=O)[C@H](CCC(N)=O)NC(=O)[C@H]1CCCN1C(=O)[C@H](CCCCNC(=O)OCc1ccccc1)NC(=O)[C@H]1CCCN1C(=O)[C@H](CCCN=C(N)N)NC(=O)OCc1ccccc1

Change in amplitude response [24]: -9% | Activity [25]: 5.1 dose ratio | Activity [4]: 3.1 dose ratio | Activity [26]: 2.8 dose ratio | Activity [6]: 3.1 dose ratio | Change in amplitude response [27]: 17% | Change in amplitude response [28]: -85%
Structure (SMILES): COC(=O)[C@H](CCSC)NC(=O)[C@H](CC(C)C)NC(=O)[C@@H](Cc1c[nH]c2ccccc12)NC(=O)[C@H](Cc1ccccc1)NC(=O)[C@@H](Cc1ccccc1)NC(=O)[C@H](CCCN=C(N)N)NC(=O)[C@H](CC(N)=O)NC(=O)[C@@H]1CCCN1C(=O)[C@H](CCCCNC(=O)OCc1ccccc1)NC(=O)[C@@H]1CCCN1C(=O)[C@H](CCCN=C(N)N)NC(=O)OC(C)(C)C

Change in amplitude response [29]: -1% | Change in amplitude response [30]: -3% | IC50 (Substance-P receptor [31]): 600 nM | Activity [25]: 3.2 dose ratio | Activity [32]: 31.1 dose ratio | Activity [26]: 14 dose ratio | Activity [33]: 11.1 dose ratio | Change in amplitude response [34]: 20% | Change in amplitude response [35]: -29% | Change in amplitude response [36]: -52% | Change in amplitude response [37]: 3% | Change in amplitude response [38]: -37% | Change in amplitude response [39]: -51% | Change in amplitude response [40]: -73% | Change in amplitude response [41]: -75% | Change in amplitude response [42]: -85%
Structure (SMILES): COC(=O)[C@H](CCSC)NC(=O)[C@H](CC(C)C)NC(=O)[C@@H](Cc1c[nH]c2ccccc12)NC(=O)[C@H](Cc1ccccc1)NC(=O)[C@@H](Cc1ccccc1)NC(=O)[C@H](CCCN=C(N)N)NC(=O)[C@H](CC(N)=O)NC(=O)C1CCCN1C(=O)[C@H](CCCCNC(=O)OCc1ccccc1)NC(=O)C1CCCN1C(=O)[C@H](CCCN=C(N)N)NC(=O)OCc1ccccc1 (stereo in doubt)
